These results are taken from ChEMBL document CHEMBL4011626, “Structure-Based Optimization of Pyridoxal 5'-Phosphate-Dependent Transaminase Enzyme (BioA) Inhibitors that Target Biotin Biosynthesis in Mycobacterium tuberculosis” (J Med Chem, 2017).

For assay [1], the system named is Mycobacterium tuberculosis H37Rv. Briefly: Inhibition of Bio-A in wild type Mycobacterium tuberculosis H37Rv after 9 days. In outline: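 Wild-type Mtb H37Rv was pregrown in Sauton's medium with 1 μM biotin to OD580 1.0–1.2, washed twice in biotin-free Sauton's, and seeded at OD580 0.03 without biotin. Compounds were tested at 0.2–50 μM final, with no-compound controls, at 37 °C. OD580 was read at 9 days. MIC is the concentration giving 50% inhibition. Triplicate, two biological replicates.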

Assay [2] deals with Mycobacterium tuberculosis. As to the kind of experiment: Inhibition of Bio-A underexpressed in Mycobacterium tuberculosis in presence of anhydrotetracycline after 9 days. In a few lines: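 BioA-overexpressing or BioA-underexpressing Mtb strains were pregrown in Sauton's with 1 μM biotin, washed twice, and seeded at OD580 0.03 in biotin-free medium with 200 ng/mL anhydrotetracycline to set BioA expression. Compounds were tested at 0.2–50 μM final at 37 °C. OD580 was read after 9 days. MIC is the concentration giving 50% inhibition. Triplicate, two biological replicates.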

Assay [3] concerns Mycobacterium tuberculosis H37Rv. Briefly: Inhibition of Bio-A in wild type Mycobacterium tuberculosis H37Rv in presence of biotin after 9 days. In a few lines:
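Wild-type Mtb H37Rv was pregrown in Sauton's medium with 1 μM biotin to OD580 1.0–1.2, washed twice in biotin-free Sauton's, and seeded at OD580 0.03 with 1 μM biotin added. Compounds were tested at 0.2–50 μM final, with no-compound controls, at 37 °C. OD580 was read at 9 days. MIC is the concentration giving 50% inhibition. Triplicate, two biological replicates.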

Assay [4] is described as follows: Inhibition of wild type Mycobacterium tuberculosis Bio-A using KAPA as substrate after 45 mins in presence of fluorescently labeled dethiobiotin tracer.
Assay [5] relates to Mycobacterium tuberculosis. As to the kind of experiment: Antibacterial activity against wild type Mycobacterium tuberculosis H37Rv after 14 days. Conditions: 336 h. The assay is classed as functional.

≈ marks a conversion by molar mass, not a printed value.

`N#Cc1ccc(N2CCN(C(=O)c3cccc(Cl)c3)CC2)cc1`: the MIC50 in assay [1] came out at 18.5 µM (≈ 6.03 µg/mL); in assay [2], 44.8 µM.

Take `O=C1CCc2cc(N3CCN(C(=O)c4cccc(Cl)c4)CC3)ccc21`: the MIC50 worked out at 4.4 µM (≈ 1.56 µg/mL) in assay [1] and 0.3 µM in assay [2].

Turning to `CC(=O)c1ccc(-c2cn(Cc3cccc(Cl)c3)nn2)s1`, the MIC50 in assay [1] and in assay [2] was greater than 50 µM throughout.

Consider `CC(=O)c1ccc(N2CCC(C(=O)c3cccc(Cl)c3)CC2)cc1`, for which the MIC50 amounted to 4.1 µM (≈ 1.4 µg/mL) in assay [1] and 6.8 µM in assay [2].

In the case of `CCC(=O)N1CCN(c2ccc(C(C)=O)cc2)CC1`, the MIC50 in assay [1] and in assay [2] was greater than 50 µM throughout.

Take `CC(=O)c1cccc(N2CCN(C(=O)c3cccc(Cl)c3)CC2)c1`: the MIC50 was greater than 50 µM in assay [1] and 26.6 µM in assay [2].

Consider `CC(=O)c1ccc(N2CCN(C(=O)c3ccc4c(c3)OCCO4)CC2)cc1`, for which the MIC50 in assay [1] was greater than 50 µM; in assay [2], 10.4 µM.

For `CC(=O)c1ccc(N2CCN(C(=O)c3cscn3)CC2)cc1`, the MIC50 in assay [1] and in assay [2] was greater than 50 µM in each case.

Consider `C/C(=N\O)c1ccc(N2CCN(C(=O)c3cccc(Cl)c3)CC2)cc1`, for which the MIC50 in assay [1] amounted to 20.4 µM (≈ 7.3 µg/mL); in assay [2], 15.1 µM.

As to `CC(=O)c1ccc(N2CCN(C(=O)c3cncc(Cl)c3)CC2)cc1`, the MIC50 in assay [1] and in assay [2] was greater than 50 µM in each case.

As to `O=C1CCc2cc(N3CCN(C(=O)c4ccc5c(c4)OCO5)CC3)ccc21`, the figures for the MIC50 in assay [1] and in assay [2] were 1.7 µM (≈ 0.619 µg/mL) and 0.3 µM, respectively.

For the compound `CCCC(=O)N1CCN(c2ccc(C(C)=O)cc2)CC1`, the MIC50 in assay [1] and in assay [2] was greater than 50 µM in each case.

Consider `CC(=O)c1ccc(N2CCC(C(=O)c3ccc4c(c3)OCO4)CC2)cc1`, for which the MIC50 in assay [1] and in assay [2] was greater than 50 µM in each case.

On to `O=C(c1cccc(Cl)c1)N1CCN(c2ccc(-c3ccccn3)cc2)CC1`, for which the MIC50 in assay [1] and in assay [2] was greater than 50 µM each time.

For `CC(=O)c1ccc(N2CCN(C(=O)c3ccc4c(c3)OCCCO4)CC2)cc1`, the MIC50 in assay [1] is greater than 50 µM; in assay [2] it was 21.1 µM.

Regarding `O=C(c1cccc(Cl)c1)N1CCN(c2ccc([N+](=O)[O-])cc2)CC1`, the MIC50 in assay [1] stood at 15.4 µM (≈ 5.33 µg/mL); in assay [2] it was 4.7 µM.

Turning to `Cn1nnnc1-c1ccc(N2CCN(C(=O)c3cccc(Cl)c3)CC2)cc1`, the MIC50 in assay [1] and in assay [2] was greater than 50 µM throughout.

Consider `CN1Cc2cc(N3CCN(C(=O)c4cccc(Cl)c4)CC3)ccc2C1=O`, for which the MIC50 was determined as 15.2 µM (≈ 5.62 µg/mL) in assay [1] and 1.2 µM in assay [2].

In the case of `CC(=O)c1ccc(N2CCN(C(=O)c3cccnc3)CC2)cc1`, the MIC50 in assay [1] was greater than 50 µM; in assay [2], 14.6 µM.

As for `CC(=O)c1ccc(N2CCN(C(=O)c3cnn(C)c3)CC2)cc1`, the values for the MIC50 in assay [1] and in assay [2] were greater than 50 µM and 11.3 µM, respectively.

With `CC(=O)c1ccc(-c2cn(Cc3cccc(Cl)c3)nn2)cc1`, the MIC50 in assay [1] was 22 µM (≈ 6.86 µg/mL); in assay [3], greater than 50 µM; in assay [2], 24.4 µM.

For `COC(=O)c1ccc(N2CCN(C(=O)c3cccc(Cl)c3)CC2)cc1`, the MIC50 in assay [1] and in assay [2] was greater than 50 µM each time.

Turning to `COc1ccc(-c2ccc(N3CCN(C(=O)c4cccc(Cl)c4)CC3)cc2)nc1`, the results for the MIC50 in assay [1], in assay [3] and in assay [2] were 22 µM (≈ 8.97 µg/mL), greater than 50 µM and 24.4 µM, respectively.

Regarding `CC(=O)c1ccc(N2CCN(C(=O)c3ccc4c(c3)OCO4)CC2)cc1`, the MIC50 in assay [1] came out at 5.6 µM (≈ 1.97 µg/mL); in assay [2], 0.4 µM. Moreover, the figures for the MIC90 in assay [1], in assay [3] and in assay [2] were 23.4 µM (≈ 8.25 µg/mL), greater than 50 µM and 1.7 µM, respectively. Further, in assay [4], the IC50 (as a rule, the concentration that gives 50% inhibition) was found to be 155 nM. Further, in assay [5], it took 26 µM (≈ 9.16 µg/mL) to inhibit growth (MIC).

As for `CC(=O)c1ccc(N2CCN(C(=O)CC(C)C)CC2)cc1`, the MIC50 in assay [1] and in assay [2] was greater than 50 µM throughout.

`CC(=O)c1ccc(N2CCN(C(=O)c3cccc(Cl)c3)CC2)s1`: the MIC50 was 9.9 µM (≈ 3.45 µg/mL) in assay [1] and 1.1 µM in assay [2].

As for `CCCCCC(=O)N1CCN(c2ccc(C(C)=O)cc2)CC1`, the MIC50 came out at 8.7 µM (≈ 2.63 µg/mL) in assay [1] and 10.6 µM in assay [2].

For `CC(=O)c1ccc(N2CCN(C(=O)c3ccc(Cl)c(Cl)c3)CC2)cc1`, the MIC50 in assay [1] is 10.2 µM (≈ 3.85 µg/mL); in assay [2], 1.9 µM.

As for `COc1cc(Cl)cc(C(=O)N2CCN(c3ccc(C(C)=O)cc3)CC2)c1`, the MIC50 in assay [1] was found to be 28.6 µM (≈ 10.7 µg/mL); in assay [2] it was 18.3 µM.

Regarding `O=C(c1cccc(Cl)c1)N1CCN(c2ccc3c(c2)COC3)CC1`, the MIC50 in assay [1] worked out at 40.8 µM (≈ 14 µg/mL); in assay [2], 12.8 µM.

As to `O=C(c1cccc(Cl)c1)N1CCN(c2ccc(-c3ccno3)cc2)CC1`, the MIC50 in assay [1] was found to be 6.7 µM (≈ 2.46 µg/mL); in assay [2] it was 0.4 µM.

With `CC(=O)c1ccc(N2CCN(C(=O)c3cc(Cl)cc(Cl)c3)CC2)cc1`, the MIC50 in assay [1] and in assay [2] was greater than 50 µM each time.

Consider `O=C1OCc2cc(N3CCN(C(=O)c4cccc(Cl)c4)CC3)ccc21`, for which the MIC50 in assay [1] is 35 µM (≈ 12.5 µg/mL); in assay [2] it was 1.8 µM.

For `Cc1noc(-c2ccc(N3CCN(C(=O)c4cccc(Cl)c4)CC3)cc2)n1`, the MIC50 in assay [1] and in assay [2] was greater than 50 µM each time.

For `CC(=O)c1ccc(N2CCN(C(=O)c3cccc(Cl)c3)CC2)cc1`, the MIC50 in assay [1] stood at 5.1 µM (≈ 1.75 µg/mL); in assay [2], 0.5 µM.
